# High-throughput results deposited in PubChem by The Scripps Research Institute Molecular Screening Center.
# Only some compounds are listed: those with a hit (about 3.1% of all), similar ones and a draw of the others.
# ABHD5 PLIN5 PPI = inhibitors of human ABHD5-perilipin-5 interaction. inhibition, % at 4 µM. 360,000 compounds, 0.78% hits. Split G. princeps luciferase complementation, luminescence, 4 h;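 active = inhibition above the mean inhibition across every tested compound plus 3 SD, cut at about 22% in these data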;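 note: 0% = DMSO only wells and the 100% control is not disclosed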
# PRMT1 FP inh = PRMT1 (human) inhibition, primary screen. 370,000 compounds, 1.3% hits. inhibition, % at 2.79 µM. recombinant PRMT1, activity-based probe fluorescence polarization;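 active = inhibition above about 21% made by adding two undisclosed values, limit read from the data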
# Target sequence (Q99873 whole entry, looked up): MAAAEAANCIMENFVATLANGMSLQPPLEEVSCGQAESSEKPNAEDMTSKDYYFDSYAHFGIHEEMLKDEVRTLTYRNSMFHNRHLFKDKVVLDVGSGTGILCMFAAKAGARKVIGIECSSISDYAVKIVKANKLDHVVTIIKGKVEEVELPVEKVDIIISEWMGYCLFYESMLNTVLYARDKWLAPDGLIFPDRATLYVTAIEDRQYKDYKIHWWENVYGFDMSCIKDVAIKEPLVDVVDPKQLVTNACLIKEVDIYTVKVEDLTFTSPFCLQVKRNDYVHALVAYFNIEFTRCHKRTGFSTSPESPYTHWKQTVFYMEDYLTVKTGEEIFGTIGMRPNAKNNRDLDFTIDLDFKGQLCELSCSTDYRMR
# UHRF1 binding = blocks human UHRF1 binding to methylated DNA; Q96T88; UHRF1 binding to methylated oligo, TR-FRET; inhibition, % at 4.4 µM; 370,000 compounds, 0.75% hits; AID 687016; in the data active = inhibition above about 21%;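 note: UHRF1 SRA domain binding a hemimethylated CpG hairpin DNA probe; 0% = median of test compound wells and 100% = reference inhibitor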
# RBBP9 inhibitor = blocks human serine hydrolase RBBP9; O75884; recombinant RBBP9, FP-Rh probe fluorescence polarization; inhibition, % at 7.94 µM; 220,000 compounds, 0.2% hits; AID 1515;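 active = inhibition above the campaign mean of all tested compounds plus 3 SD, cut at about 14% in these data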;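 note: plate controls were DMSO wells with RBBP9 for no effect and wells lacking RBBP9 protein for full effect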
#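 Measured by: FP readout at 525/598 nm; material: recombinant human RBBP9; also added: Serine-hydrolase probe FP-Rh, 375 nM pre-mixing; medium: Tris buffer pH 8.0, NaCl, Pluronic; replication: one well per compound; doses: one concentration, 7.94 µM nominal, 0.794% DMSO; timing: preincubation 30 min plus labeling 45 min at 25 °C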
# MBD2 DNA inh = MBD2-methylated oligo binding inhibition | TR-FRET, MBD2 binding to methylated oligonucleotide | 370,000 compounds, 0.31% hits | inhibition, % at 4.4 µM; in the data active = inhibition above about 13%
# LEDGF integ inh = blocks HIV-1 LEDGF/p75-dependent DNA integration | TR-FRET IN-LEDGF/p75 DNA integration, Eu/Cy5 | inhibition, % at 3.7 µM | 370,000 compounds, 0.64% hits | AID 743269;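 active = inhibition above the screen-wide mean plus 3 SD, cut at about 13% in these data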;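 note: signal is the Cy5 over europium emission ratio at 671 and 618 nm; 0% = plate median of compound wells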
# ABHD5 PLIN5 conf = ABHD5-PLIN5 interaction inhibition, confirmed; shares compounds with ABHD5 PLIN5 PPI; biochemical ABHD5-PLIN5 interaction, luminescence; inhibition, % at 4 µM; 2,200 compounds, 67% hits; AID 651612; in the data active = inhibition above about 23%;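 note: 0% = DMSO vehicle wells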
# HNF4 split-luc = active in HNF4 split-luciferase counter-screen for ABHD5-PLIN5 inhibitors; HNF4 dimerization, luminescence, biochemical; shares compounds with ABHD5 PLIN5 PPI; inhibition, % at 4 µM; 2,200 compounds, 77% hits;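 active = mean inhibition across replicate wells exceeding the computed hit threshold, cut at about 13% in these data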;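 note: light from luciferase halves that rejoin when HNF4 fusion proteins dimerize; 0% = DMSO only wells and the 100% control is not given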
# * = called active by the depositor; · = no result shown; ! = a repeat was not active.
SMILES,ABHD5 PLIN5 PPI,PRMT1 FP inh,UHRF1 binding,RBBP9 inhibitor,MBD2 DNA inh,LEDGF integ inh,ABHD5 PLIN5 conf,HNF4 split-luc
O=C(Nc1ccc(F)cc1Cl)C1CCCN1S(=O)(=O)c1cccc2cccnc12 (configuration not stated),·,-3.3,0.6,·,1.1,-2.6,·,·
CCOC(=O)c1c(-c2ccc(C)o2)csc1NC(=O)COC(=O)c1ccc(NC(N)=O)cc1,37.9*,17.9,-1.2,-57.1,-3.1,-2.1,21.1,44.4*
COc1ccc(/C=C/S(=O)(=O)NCc2ccc(F)cc2)c(CNC(=O)OC(C)(C)C)c1,·,-1.3,1.6,·,2.6,-5.5,·,·
O=C(CCCCCCN1C(=O)c2ccccc2C1=O)NC1CCCCC1,0.9,0.4,0.2,-5.4,-2.2,-2.5,·,·
Cc1cc(/C=C2\SC(=Nc3ccccc3)NC2=O)c(C)n1-c1ccc(S(N)(=O)=O)cc1,28.5*,0.7,12.7,4.8,-2.7,1.7,6.8,7.0
O=C(NCc1ccco1)OC1CCC12CCC(c1ccccc1)CC2 (configuration not stated),·,0.2,0.5,·,-7.6,0.8,·,·
COC(=O)[C@]12C[C@H](CC(=O)N3CCCCC3)C(=O)N(CCC3=CCCCC3)C1=C[C@H](C1CCCC1)O[C@@H]2C,·,6.2,5.2,·,9.2,-0.4,·,·
CN(C)CCC(=O)N1C/C(=C/c2ccccc2)C(=O)/C(=C\c2ccccc2)C1,95.5*,10.5,-3.3,·,2.2,-8.5,102.6*,106.4*
Cc1ccc(S(=O)(=O)/N=C/c2ccco2)cc1,91.7*,0.0,-2.5,-7.2,-9.6,-4.3,5.9,8.4
CCOC(=O)Nc1ccc(C(=O)/C=C/c2ccccc2)cc1,41.9*,-2.9,-1.9,-0.7,-10.4,3.3,60.2*,44.4*
CC1=NNC(=O)/C1=C\c1cn(-c2ccccc2)nc1-c1ccccc1,74.0*,11.3,-3.0,-14.3,-6.7,5.6,98.7*,101.4*
O=C(CC(=O)c1ccccc1)Nc1cccnc1Cl,27.0*,6.9,-3.5,-2.1,3.6,0.0,13.2,17.9*
Cc1cccc(C(=O)N2CCCCCC2)c1[N+](=O)[O-],73.9*,-0.3,-1.0,-5.7,-2.1,2.0,2.5,2.9
Cn1cc(CN(CCCN2CCOCC2)C(=S)Nc2cccc(Cl)c2)c2ccccc21,25.4*,-0.2,-1.1,2.3,0.6,0.3,11.3,-0.8
O=C(N[C@@H](Cc1cccnc1)C(=O)N1CCC[C@H]1C(=O)NCCc1ccccc1Cl)c1ccccc1,·,2.1,0.1,·,-1.0,1.5,·,·
CCOC(=O)c1ccc(N=c2sc(C(=O)OC)cc(=O)n2CCCN2CCOCC2)cc1,42.4*,5.7,4.1,1.2,3.7,4.3,45.3*,42.3*
O=c1c(C(c2ccc(O)cc2)c2c(O)nc3n(c2=O)CCCS3)c(O)nc2n1CCCS2,28.6*,17.5,3.3,-5.2,3.0,1.4,83.7*,71.4*
Cc1nc2c(o1)CCc1ccccc1C2N1CCN(C)CC1 (configuration not stated),56.9*!,5.9,5.0,-8.4,8.4,-5.1,40.0*,6.6
COc1ccc(N2CCN(S(=O)(=O)CCNC(=O)Cc3ccc([N+](=O)[O-])cc3)CC2)cc1,67.7*,2.2,-0.2,·,-4.9,-0.3,1.1,-2.6
CC(C)C(C(=O)NCc1ccccc1)N1CCN(CCN2CCOCC2)CC1 (configuration not stated),·,-3.9,-1.7,·,-3.7,0.6,·,·
CCN(CC)c1ccc(N=Nc2nn(C)c(C)c2[N+](=O)[O-])cc1,25.3*,1.6,-14.2,-3.5,-19.9,-4.1,28.6*,32.6*
O=C(Cn1nc(CNc2ccc(Cl)cc2)[n+]2c1CCCCC2)c1ccc(Br)cc1,29.9*,0.9,4.1,-1.3,0.3,-1.2,18.2,-2.0
COC(=O)C1=C(C)N(C)C(=NCc2ccc3c(c2)OCO3)NC1c1ccc(F)cc1 (configuration not stated),·,-3.3,2.7,·,2.6,1.4,·,·
CC1(C)Cc2c(ccc3ccccc23)/C(=C/C(=O)N2CCCCC2)N1,-0.5,-1.8,6.5,-5.1,-0.8,1.6,·,·
C#CCOCCOCCOCCNc1nc(N2CCN(C(=O)CCCCCCCCCCNC(=O)[C@H](CCC(=O)O)n3cc(CCCCCN)nn3)CC2)nc(N2CCN(C(=O)CCCCCCCCCCNC(=O)[C@@H]([C@H](C)O)n3cc(C)nn3)CC2)n1,27.1*,·,·,·,·,·,7.1,0.7
